# Data taken from ChEMBL document CHEMBL4715691, “Synthesis of Triphenylethylene Bisphenols as Aromatase Inhibitors That Also Modulate Estrogen Receptors” (J Med Chem, 2016).
# Columns and labels:
# [1] = molecular target: Estrogen receptor beta (Homo sapiens) (UniProt Q92731); experiment: Displacement of ES2 from recombinant human ER-beta at 100 uM incubated for 2 hrs by fluorescence based assay relative to control
# Outline: (§1)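 Fluorescence polarization competition: test compound at 100 μM, 9 nM ES2 with 20 nM recombinant human ER-β in ES2 screening buffer (100 mM potassium phosphate, 100 µg/mL BGG, 0.02% NaN₃). Incubated 2 h protected from light, ex/em 485/530. Percent of remaining polarization versus vehicle control. Means of at least three experiments.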
# [2] = molecular target: T1, Estrogen receptor (Homo sapiens) (UniProt P03372); experiment: Displacement of ES2 from recombinant human ER-alpha at 100 uM incubated for 2 hrs by fluorescence based assay relative to control
# T1 sequence (whole entry): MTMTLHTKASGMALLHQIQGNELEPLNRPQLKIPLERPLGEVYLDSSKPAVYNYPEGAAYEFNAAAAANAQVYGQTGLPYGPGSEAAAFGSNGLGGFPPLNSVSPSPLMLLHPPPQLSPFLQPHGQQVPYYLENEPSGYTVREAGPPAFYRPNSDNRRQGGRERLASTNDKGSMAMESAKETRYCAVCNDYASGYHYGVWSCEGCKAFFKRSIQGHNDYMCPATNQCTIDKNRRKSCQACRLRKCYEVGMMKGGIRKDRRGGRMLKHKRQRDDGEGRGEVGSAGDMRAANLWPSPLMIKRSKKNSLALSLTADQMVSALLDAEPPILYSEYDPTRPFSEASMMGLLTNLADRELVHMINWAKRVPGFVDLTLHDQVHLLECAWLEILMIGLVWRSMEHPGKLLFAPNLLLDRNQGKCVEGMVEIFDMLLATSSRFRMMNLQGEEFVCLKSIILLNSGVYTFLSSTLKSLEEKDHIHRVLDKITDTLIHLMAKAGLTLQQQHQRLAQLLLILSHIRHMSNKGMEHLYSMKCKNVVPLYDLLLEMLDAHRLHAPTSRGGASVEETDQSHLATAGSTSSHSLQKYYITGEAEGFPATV
# Outline: as §1, with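 “30” for “20”, “ER-α” for “ER-β”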
# [3] = test system: MCF7; experiment: Selective estrogen receptor modulator activity in human MCF7 cells assessed as E2-induced progesterone receptor mRNA expression level at 1 uM incubated for 24 hrs by real time PCR analysis (reference value: 100%); format: cell-based; conditions: filed as modulator
# Outline: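 MCF-7 cells grown in MEM with 10% FBS, then held 72 h in charcoal-stripped FBS. […] Genomic DNA removed, RNA extracted, PGR mRNA measured by real-time PCR (40 cycles) from Ct values.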
# [4] = test system: MCF7; experiment: Antagonist activity at estrogen receptor in human MCF7 cells assessed as E2-induced progesterone receptor mRNA expression level at 1 uM incubated for 24 hrs by real time PCR analysis (reference value: 100%); format: cell-based; design: scale not given: the % may be the effect or the level left; conditions: filed as antagonist
# Outline: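 ER-positive MCF-7 cells grown in MEM with 10% FBS, 37 °C, 5% CO2, then preconditioned 72 h in charcoal-stripped FBS. […] RNA extracted after genomic DNA removal; PGR mRNA quantified by real-time PCR from threshold cycle, 40 cycles.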
# Chain of Estrogen receptor beta (Homo sapiens) (Q92731 whole entry): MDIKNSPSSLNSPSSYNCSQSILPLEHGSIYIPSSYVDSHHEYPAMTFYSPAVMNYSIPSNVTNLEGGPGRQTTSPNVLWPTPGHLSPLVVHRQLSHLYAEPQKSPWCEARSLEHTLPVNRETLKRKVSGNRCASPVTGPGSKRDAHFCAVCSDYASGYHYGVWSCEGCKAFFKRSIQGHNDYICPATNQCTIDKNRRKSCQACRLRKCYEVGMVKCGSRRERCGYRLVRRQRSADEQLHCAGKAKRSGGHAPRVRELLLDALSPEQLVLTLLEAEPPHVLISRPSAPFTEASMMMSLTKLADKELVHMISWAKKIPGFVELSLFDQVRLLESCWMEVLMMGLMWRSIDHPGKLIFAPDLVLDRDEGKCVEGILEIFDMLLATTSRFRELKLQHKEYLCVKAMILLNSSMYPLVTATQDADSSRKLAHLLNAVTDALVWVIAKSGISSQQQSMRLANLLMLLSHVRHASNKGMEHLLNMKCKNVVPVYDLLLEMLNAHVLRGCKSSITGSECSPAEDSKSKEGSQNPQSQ
Structure (SMILES),inhibition [1] [%],inhibition [2] [%],inhibition ([1]; filed as modulator) [%],inhibition ([2]; filed as modulator) [%],Activity [3] [%],Activity [4] [%]
Oc1ccc(C(=C(Cn2cncn2)c2ccc(O)c(F)c2)c2ccc(O)cc2)cc1,0,2,,,,
Oc1ccc(C(Cn2cnnc2)=C(c2ccc(O)cc2)c2ccc(O)cc2)cc1,,,> 90,> 90,,
Oc1ccc(C(Cn2ccnc2)=C(c2ccc(O)cc2)c2ccc(O)cc2)cc1,,,> 90,> 90,26,
N#CCC(=C(c1ccc(O)cc1)c1ccc(O)cc1)c1ccc(O)c(F)c1,0,0,,,,
Oc1ccc(C(=C(Cn2cnnc2)c2ccc(O)c(F)c2)c2ccc(O)cc2)cc1,0,0,,,,
Nc1ccc(C(Cn2ccnc2)=C(c2ccc(O)cc2)c2ccc(O)cc2)cc1,,,> 90,> 90,26,
Oc1ccc(C(=C(Cn2cncn2)c2ccccc2)c2ccc(O)cc2)cc1,33,12,,,,
CC/C(=C(\c1ccc(O)cc1)c1ccc(OCCN(C)C)cc1)c1ccccc1,,,,,,10
CCC(=C(c1ccc(O)cc1)c1ccc(O)cc1)c1ccccc1,,,> 90,80,,
Oc1ccc(C(=C(Cn2ccnc2)c2ccccc2)c2ccc(O)cc2)cc1,,,> 90,> 90,26,
CCC(=C(c1ccc(O)cc1)c1ccc(OCCN)cc1)c1ccccc1,,,,,,33
Oc1ccc(C(=C(Cn2ccnc2)c2cccc(O)c2)c2ccc(O)cc2)cc1,29,0,,,,
Nc1ccc(C(Cn2cncn2)=C(c2ccc(O)cc2)c2ccc(O)cc2)cc1,2,0,,,,
N#CCC(=C(c1ccc(O)cc1)c1ccc(O)cc1)c1ccc(O)cc1,3,0,,,,
Nc1ccc(C(Cn2cnnc2)=C(c2ccc(O)cc2)c2ccc(O)cc2)cc1,36,13,,,,
Oc1ccc(C(=C(Cn2ccnc2)c2ccc(O)c(F)c2)c2ccc(O)cc2)cc1,,,> 90,> 90,26,
N#CCC(=C(c1ccc(O)cc1)c1ccc(O)cc1)c1ccc(N)cc1,0,0,,,,
N#CCC(=C(c1ccc(O)cc1)c1ccc(O)cc1)c1ccccc1,,,49,56,,
Nc1cccc(C(Cn2ccnc2)=C(c2ccc(O)cc2)c2ccc(O)cc2)c1,,,71,60,,
Oc1ccc(C(Cn2cncn2)=C(c2ccc(O)cc2)c2ccc(O)cc2)cc1,,,40,45,,
